{"data": "Measurements of several laboratories", "note": "Each line is one published result; the experiments were not run side by side."}
{"SMILES": "CCOc1ccc(Cc2cc([C@@H]3O[C@H](CO)[C@@H](O)[C@H](O)[C@H]3O)ccc2Cl)cc1", "test system": "human, plasma", "setting": "oral, 10 mg, multiple doses, steady state", "AUC": "493 ng·h/mL"}
{"SMILES": "NS(=O)(=O)NCCNc1nonc1C(=NO)Nc1ccc(F)c(Br)c1", "test system": "human, plasma", "setting": "oral, 50 mg, multiple doses, once daily, steady state, patients", "AUC": "1.58 µM·h"}
{"SMILES": "OC[C@H]1O[C@@H](c2ccc(Cl)c(Cc3ccc(O[C@H]4CCOC4)cc3)c2)[C@H](O)[C@@H](O)[C@@H]1O", "test system": "male human, plasma", "setting": "oral, 25 mg, multiple doses, once daily, steady state, healthy volunteers", "AUC": "3960 ng·h/mL"}
{"SMILES": "Cn1c(=O)oc2ccc(-c3ccc(C[C@@H](C#N)NC(=O)[C@@H]4CNCCCO4)cc3)cc21", "test system": "male human, plasma", "setting": "oral, 5 mg, single dose, healthy volunteers", "AUC": "0.915 µM·h"}
{"SMILES": "COc1cc(C(=O)NC2CCN(C)CC2)c(F)cc1Nc1ncc(C(F)(F)F)c(Oc2cccc3c2C(=O)N(C)C3)n1", "test system": "human, plasma", "setting": "oral, 200 mg, multiple doses, once daily, steady state, patients", "AUC": "35.4 µM·h"}
{"SMILES": "CC(C)(C)OC[C@@H]1C(=O)NCCN1C(=O)C[C@H](N)Cc1cc(F)c(F)cc1F", "test system": "male human, plasma", "setting": "oral, 5 mg, multiple doses, steady state", "AUC": "91.4 ng·h/mL"}
{"SMILES": "Cc1ccc(C(=O)N(CCCN)[C@@H](c2oc3cc(Cl)ccc3c(=O)c2Cc2ccccc2)C(C)C)cc1", "test system": "human, plasma", "setting": "intravenous, 2 mg/m², single dose, patients, infusion", "AUC": "2520 ng·h/mL"}
{"SMILES": "CS(=O)(=O)CCNCc1ccc(-c2ccc3ncnc(Nc4ccc(OCc5cccc(F)c5)c(Cl)c4)c3c2)o1", "test system": "human, serum", "setting": "oral, 1250 mg, single dose", "AUC": "9070 ng·h/mL"}
{"SMILES": "C[C@@H](c1ccc2nccn2c1)n1nnc2ncc(-c3cnn(C)c3)nc21", "test system": "human, plasma", "setting": "oral, 200 mg", "AUC": "4010 ng·h/mL"}
{"SMILES": "CS(=O)(=O)CCC#N", "test system": "human, plasma", "setting": "oral, 1000 mg, multiple doses, once daily", "AUC": "723000 ng·h/mL"}
